Compounds with a hit are over-represented: about 2.6% of the library has one in this group of screens.
dFosB act: activators of mouse delta FosB homodimer; purified delta FosB, TAMRA-CDK5 oligo fluorescence polarization; percent of positive-control signal above neutral wells; activation, % at 25 µM; 0.99% of 340,000 active;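 active = mean activation above about 17%, with every replicate also reaching it, limit read from the data, passing the limit was not always enough; inconclusive = only one of the two conditions met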
Target sequence (P13346 whole entry, looked up): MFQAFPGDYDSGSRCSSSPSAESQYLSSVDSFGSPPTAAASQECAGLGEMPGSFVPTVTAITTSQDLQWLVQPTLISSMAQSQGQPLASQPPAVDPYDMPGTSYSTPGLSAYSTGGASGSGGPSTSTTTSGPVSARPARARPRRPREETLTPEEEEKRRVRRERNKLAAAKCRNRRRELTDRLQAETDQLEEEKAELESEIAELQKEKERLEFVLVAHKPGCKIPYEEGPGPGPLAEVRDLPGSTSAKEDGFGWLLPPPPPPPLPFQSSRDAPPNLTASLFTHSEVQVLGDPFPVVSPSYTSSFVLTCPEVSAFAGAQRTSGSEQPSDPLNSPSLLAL
PvdQ inh: blocks Pseudomonas aeruginosa PvdQ acylase activity | purified PvdQ acylase, fluorescence plate reader | inhibition, % at 10 µM | 0.063% of 340,000 active; in the data active = inhibition above about 30%, passing the limit was not always enough; inconclusive = no clear call, values can overlap the other calls;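 also: 0% = vehicle neutral wells and 100% = reference inhibitor wells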
SR-BI uptake up: SR-BI HDL lipid transfer activation; CHO ldlA[mSR-BI] cells, DiI-HDL uptake fluorescence, 3 h; 100 = double the neutral-control signal; activation, % at 12.5 µM; 0.096% of 320,000 active; AID 504775;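 active = mean replicate activation of at least 60% and every replicate at or above 60%; inconclusive = mean or all-replicate condition met, but not both; inactive = mean below 60% and not all replicates reaching 60%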;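 also: 0% = median plate neutral-control signal and 100% = twice that signal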
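System: CHO ldlA[mSR-BI] cells / Medium: HEPES-buffered (25 mM, pH 7.4) F12 plus 0.5% BSA / Probe or stimulus: labelled HDL, 10 µg/mL / Doses: single compound concentration, delivered by pin transfer / Schedule: 3 h, 37 °C / Measured by: DiI fluorescence, bottom read / Measure: cell-associated DiI fluorescence as measure of HDL uptake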
rRNA inh HTS: inhibits bacterial ribosomal RNA function over humanized ribosomes; E. coli WT GFP vs humanized-ribosome RFP mutants, fluorescence, 24 h; active compounds read low; DMSO median 0, no signal -100; GFP signal change (wild-type ribosome), % (test concentration not listed); AID 720706; 1.6% of 350,000 active;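 active = significant combined selectivity score with lowered wild-type GFP, culture density cut under 30%, mutant RFP and density less affected; inactive = any of these conditions unmet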
XiGFP reactiv: activators of X-chromosome reactivation in mouse fibroblasts. XiGFP mouse fibroblasts, % GFP-positive cells imaging, 3 d; cells co-treated with 5-aza-dC sensitizer; scaled so ellipticine positive control = 100%. activation, % at 7.58 µM. 0.055% of 360,000 active;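 active = mean normalized replicate activation at least 10% and every replicate at or above 10%; inconclusive = only one of the two criteria met; inactive = mean below 10% and not all replicates reach 10%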;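 also: 0% = median of on-plate neutral control wells and 100% = ellipticine 6 µM median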
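Assay system – SV40-immortalized XiGFP fibroblast cells, line 68-5-11 · Buffer or medium – DMEM supplemented with 5-aza-dC as sensitizing agent · Dosing – one concentration, pinned · Benchmarks – positive control ellipticine, 6 µM final · Times – 3 days compound exposure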
SR-BI HDL uptake: inhibitors of mouse SR-BI mediated HDL lipid uptake. ldlA[mSR-BI] CHO cells, DiI-HDL uptake fluorescence, 3 h. AID 488896. Q61009. 0.96% of 320,000 active. inhibition, % at 12.5 µM;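 active = mean replicate inhibition of at least 70% and a set share of replicates each scoring 70 or more; inconclusive = meets just one of the two criteria; inactive = fails both criteria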;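 also: 0% = median of neutral control wells and 100% = median of positive control wells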
An asterisk follows results filed as active; ? = inconclusive; / = not tested or not shown.

SMILES | dFosB act | PvdQ inh | SR-BI uptake up | rRNA inh HTS | XiGFP reactiv | SR-BI HDL uptake
CCOc1ccccc1CN1CCCC(C(=O)Nc2cccc(-n3cccn3)c2)C1 (stereo unspecified) | -16.2 | -22.0 | -7.5 | -1.8 | 0.0 | 7.5
COc1ccc(NC(=O)COC(=O)c2cc(OC)c(OC)cc2NC(=O)c2ccco2)cc1OC | ? | -6.6 | -66.3 | / | / | 66.3
CCOC(=O)c1c(NC(=O)Cc2cccs2)sc(C(=O)NC2CCCC2)c1C | -5.3 | -12.9 | -62.6 | / | / | 62.6
CC(Nc1nc(-c2ccc(F)cc2)cs1)c1nc2cc(Cl)c(N3CCCCC3)cc2n1CCOCCO (stereo unspecified) | -1.2 | 1.1 | -46.7 | -2.4 | 0.2 | 46.7
CCOC(=O)/C(=N\Nc1ccc(C(C)=O)cc1)c1csc(Nc2ccccc2)n1 | -1.1 | -13.7 | -51.2 | / | -0.1 | 51.2
CCOc1ccc(C(=O)/C=C/c2cc(OC)c(OC)c(OC)c2)cc1 | -18.4 | -11.5 | -41.3 | -19.5* | 0.2 | 42.9
COc1ccc(C=CC(=O)c2ccc(OCc3ccccc3)c(OC)c2)cc1OC | / | / | / | 8.8 | 0.0 | /
O=C(Nc1ccccc1N1CCOCC1)c1cc2c(s1)CCCCC2 | -1.8 | 12.7 | -56.6 | -17.9 | 0.1 | 56.6
CCCCOc1ccc(C(=O)N2CCN(CC(=O)Nc3ccc(C)cc3)CC2)cc1OC | -17.5 | -3.7 | -77.8 | -9.3 | 0.0 | 77.8*
O=S(=O)(c1ccccc1)c1cnc(-c2ccccc2)nc1N1CCCC1 | -7.6 | 2.9 | -85.2 | -4.2 | 0.6 | 85.2*
O=C(NNc1nc2cc3c(cc2s1)OCCO3)c1ccccc1 | -7.3 | -6.7 | -7.0 | -27.4* | 0.1 | 7.0
O=S(=O)(Nc1cccc(Br)c1)c1cccc2nsnc12 | -2.5 | 15.9 | 38.1 | -33.5* | 0.3 | -38.1
Cc1ccc2oc(-c3cccc(N)c3)nc2c1 | -3.1 | -6.3 | -4.7 | -22.6* | -0.1 | 4.7
CC(C)NC(=O)N1[C@@H](C#N)[C@H](c2ccc(-c3ccc(F)cc3)cc2)[C@@H]1CO | / | / | / | 12.4 | 0.0 | /
CC(=O)N1CCC2(CC1)CC(=O)c1cc(OCC(=O)N3CCOCC3)ccc1O2 | -2.4 | -9.0 | / | 6.7 | 0.9 | /
CCOC(=O)c1ccc(NC(=O)C(C)Sc2nc(O)c(-c3ccccc3)c(=O)[nH]2)cc1 (stereo unspecified) | -2.1 | -6.0 | -1.2 | 1.2 | 0.0 | 1.2
CCc1ccc2nc(N(CCCN(C)C)C(=O)c3ccc(S(=O)(=O)N(C)C4CCCCC4)cc3)sc2c1 | 6.0 | 3.1 | 2.1 | -12.3 | -0.2 | -2.1
O=C(NCc1ccccc1Cl)[C@@H]1[C@@H](CO)[C@@H]2Cn3c(cccc3=O)[C@@H]2N1C(=O)C1CCOCC1 | / | / | / | -1.1 | 0.0 | /
CC(Nc1ccc(Cl)c(Cl)c1)C(=O)NN (stereo unspecified) | 2.1 | -8.7 | 15.1 | -25.9* | 0.0 | -15.1
CCN(CC)C(=O)CSc1nnc(-c2ccc(S(=O)(=O)N3CCCC3)cc2)o1 | -11.3 | -10.6 | 14.3 | / | / | -14.3
CCOc1ccc(-c2c(=O)n(O)c3ccccc3[n+]2[O-])cc1 | -6.4 | 5.6 | -0.7 | -20.1* | 0.1 | 0.7
CCOC(=O)CSc1n[nH]c(=S)s1 | -2.3 | 20.9 | -15.0 | 0.0 | 0.2 | 15.0
COc1ccccc1/C=C1\SC(N2CCC(C)CC2)=NC1=O | -20.7 | 9.8 | -20.3 | -26.4 | -0.1 | 20.3
O=C(Nc1cc(=O)[nH]c(=O)[nH]1)c1cccc(C(F)(F)F)c1 | -6.4 | -12.9 | 13.9 | -2.1 | 0.1 | -13.9
COc1ccc(C(=O)NCC(=O)N/N=C/C=C/c2ccccc2)cc1OC | -12.1 | -4.3 | -83.0 | 12.7 | -0.1 | 83.0*
SMILES | dFosB act | PvdQ inh | SR-BI uptake up | rRNA inh HTS | XiGFP reactiv | SR-BI HDL uptake
COc1ccc2oc(=O)c(/C(C)=N/Nc3nc(-c4cc(C)ccc4C)cs3)cc2c1 | -10.0 | 4.6 | -7.0 | -12.5 | -0.1 | 7.1
O=C(Nc1ccc(N2CCCCC2)c(Cl)c1)c1ccc(N2CCOCC2)c([N+](=O)[O-])c1 | -2.7 | 7.9 | -87.5 | / | / | 87.5*
COCC(C)n1c(C)cc(C(=O)CSc2nnnn2-c2ccc(O)cc2)c1C (stereo unspecified) | -7.0 | -9.8 | -14.8 | -28.5* | 0.0 | 14.8
Cc1cccc(OCC(=O)NCC(=O)N/N=C/c2ccc(O)cc2O)c1 | 17.3* | -3.1 | / | -30.2* | -0.1 | /
CCCC1CCC(c2ccc(C(=O)NN)cc2)CC1 (stereo unspecified) | -11.3 | 12.5 | 161.0* | / | -0.1 | -160.9
CCn1c(=N)n(CC(=O)c2cccc([N+](=O)[O-])c2)c2ccccc21 | 3.6 | -6.8 | -53.7 | -2.1 | 0.3 | 53.7
CC(C)CNC(=O)CSc1nnc(-c2ccccn2)n1Cc1ccccc1 | -7.5 | -3.1 | -17.4 | / | / | 17.4
CCN(CC)CCN(C(=O)C1CCCCC1)c1nc2cc3c(cc2s1)OCO3 | -5.2 | -0.3 | 19.1 | -18.1* | 0.2 | -19.1
COc1ccc(-n2c(SCC(=O)NCC3CCCO3)nc3c([nH]c4ccccc43)c2=O)cc1 (stereo unspecified) | -14.1 | -8.5 | / | 7.4 | 0.0 | /
COc1ccc(C(=O)NNC(=O)Cc2ccc(Cl)cc2)cc1 | 0.8 | -9.3 | -20.6 | 0.4 | 0.1 | 20.6
COc1ccc(/C=C/C(=O)Oc2cccc(/C=N/NC(=O)c3cccc(F)c3)c2)cc1 | 2.9 | -3.0 | -73.5 | / | / | 73.5*
CCOc1ccc(NC(=O)/C(C#N)=C/c2cn(CC(=O)O)c3ccccc23)cc1 | -10.4 | -6.7 | -27.9 | -25.7* | 0.1 | 27.9
O=C(N/N=C/c1ccc(OC(F)F)cc1)c1ccc(CSc2nc3ccccc3[nH]2)cc1 | ? | -11.6 | -81.7 | -15.2 | 0.1 | 81.7*
COc1ccccc1C1CC(c2ccccc2)=NN1S(=O)(=O)c1ccccc1 (stereo unspecified) | -6.8 | -9.9 | -9.6 | -6.8 | 0.3 | 9.6
CCCCN(C)CCNC(=O)c1cc2cc3ccc(OC)cc3nc2o1 | -40.9 | -69.2 | -13.6 | -3.4 | 0.0 | 13.6
CNc1cc([N+](=O)[O-])ccc1OCc1ccccc1 | 3.5 | -4.3 | -55.0 | 0.3 | 0.0 | 55.0
CCN(CC)CCN(C(=O)c1ccc(C(=O)c2ccccc2)cc1)c1nc2cc3c(cc2s1)OCO3 | 47.7* | -4.6 | -37.3 | -5.1 | -0.1 | 37.3
COc1ccc(NC(=O)Nc2ccc3c(c2)[C@H]2C[C@H](CC(=O)N4CCN(C)CC4)O[C@@H](CO)[C@H]2O3)cc1 | / | / | / | 0.6 | 0.3 | /
COc1cc(C=c2c3ccccc3n3c2cc(-c2ccccc2)[n+]3C)cc(OC)c1OC | -6.1 | -13.5 | -33.1 | -33.7 | 0.3 | 33.1
Cc1cc(S(=O)(=O)Nc2ccc3ccccc3c2)c(C)s1 | -1.4 | -7.4 | 0.6 | -50.6* | / | -0.6
COC(=O)C(Cc1ccccc1)NC(=O)C12CC3CC(CC(C3)C1)C2 (stereo unspecified) | -13.4 | 11.3 | 27.4 | -34.2* | 0.0 | -27.4
CCN(C(=O)COC(=O)/C=C/c1ccc2c(c1)OCO2)c1c(N)n(Cc2ccccc2)c(=O)[nH]c1=O | 164.4* | -13.8 | -10.6 | 9.8 | 0.6 | 10.6
